Data reported in ChEMBL document CHEMBL3774372, “Design, physico-chemical properties and biological evaluation of some new N-[(phenoxy)alkyl]- and N-{2-[2-(phenoxy)ethoxy]ethyl}aminoalkanols as anticonvulsant agents” (Bioorg Med Chem, 2016).
Activity calls are given as the source filed them.

Columns and labels:
Rattus norvegicus [1] = organism: Rattus norvegicus; experiment: Displacement of [125I][Tyr4]bombesin from rat cerebral cortex Bombesin receptor at 10^-5 M; format: tissue-based
Procedure, shortened: (§1)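 Radioligand binding screen run at a single test concentration of 10^-5 M. Each target used its stated receptor source (human recombinant CHO or HEK-293 cells, endogenous cell lines, or rat tissue membranes) with the listed radioligand.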

[2] = molecular target: Adenosine receptor A2a (Homo sapiens) (UniProt P29274); experiment: Displacement of [3H]CGS 21680 from human recombinant adenosine A2a receptor expressed in HEK293 cells at 10^-5 M; format: cell-based; procedure, shortened: as §1
Mus musculus [3] = experiment: Anticonvulsant activity in mouse assessed as protection against subcutaneous pentylenetetrazol-induced seizures at 30 mg/kg, ip measured after 0.5 hrs; format: functional, organism-based
Procedure, shortened: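 Mice dosed ip as 0.5% methylcellulose suspension; pentylenetetrazole 85 mg/kg in 0.9% NaCl injected subcutaneously into posterior midline, animals watched at least 30 min. Protection = no threshold seizure (single clonic spasm episode lasting ≥5 s); scored protected/tested.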

[4] = molecular target: Cholecystokinin receptor type A (Homo sapiens) (UniProt P32238); experiment: Displacement of [125I]CCK-8s from human recombinant CCK-A receptor expressed in CHO cells at 10^-5 M; format: cell-based; procedure, shortened: as §1
[5] = molecular target: Neuromedin-K receptor (Homo sapiens) (UniProt P29371); experiment: Displacement of [3H]SR142801 from human recombinant NK3 receptor expressed in CHO cells at 10^-5 M; format: cell-based
Procedure, shortened: (§2)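 Radioligand displacement screen with the test agent at a single 10^-5 M concentration; receptor source and radioligand per target as tabulated (recombinant human cell lines or rat cerebral cortex/urinary bladder).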

[6] = molecular target: D(1A) dopamine receptor (Homo sapiens) (UniProt P21728); experiment: Displacement of [3H]SCH23390 from human recombinant Dopamine D1 receptor expressed in CHO cells at 10^-5 M; format: cell-based; procedure, shortened: as §2
[7] = molecular target: 5-hydroxytryptamine receptor 1B (Rattus norvegicus) (UniProt P28564); experiment: Displacement of [125I]CYP from rat cerebral cortex 5-HT1B receptor at 10^-5 M in the presence of isoproternol; format: tissue-based; procedure, shortened: as §1
[8] = molecular target: Adenosine receptor A3 (Homo sapiens) (UniProt P0DMS8); experiment: Displacement of [125I]ABMECA from human recombinant adenosine A3 receptor expressed in HEK293 cells at 10^-5 M; format: cell-based; procedure, shortened: as §1
[9] = molecular target: 5-hydroxytryptamine receptor 6 (Homo sapiens) (UniProt P50406); experiment: Displacement of [3H]LSD from human recombinant 5-HT6 receptor expressed in CHO cells at 10^-5 M; format: cell-based; procedure, shortened: as §1
Rattus norvegicus [10] = organism: Rattus norvegicus; experiment: Displacement of [[…]]batrachotoxin from rat cerebral cortex Sodium channel site 2 at 10^-5 M; format: tissue-based
[11] = molecular target: 5-hydroxytryptamine receptor 7 (Homo sapiens) (UniProt P34969); experiment: Displacement of [3H]LSD from human recombinant 5-HT7 receptor expressed in CHO cells at 10^-5 M; format: cell-based; procedure, shortened: as §1
[12] = molecular target: Substance-K receptor (Homo sapiens) (UniProt P21452); experiment: Displacement of [125I]NKA from human recombinant NK2 receptor expressed in CHO cells at 10^-5 M; format: cell-based; procedure, shortened: as §1
[13] = molecular target: Muscarinic acetylcholine receptor M1 (Homo sapiens) (UniProt P11229); experiment: Displacement of [3H]pirenzepine from human recombinant muscarinic M1 receptor expressed in CHO cells at 10^-5 M; format: cell-based; procedure, shortened: as §2
[14] = molecular target: Adrenergic receptor alpha-2 (Rattus norvegicus) (UniProt P22086+P19328+P22909); experiment: Displacement of [3H]RX 821002 from rat cerebral cortex Alpha-2 adrenergic receptor at 10^-5 M; format: tissue-based; procedure, shortened: as §1
[15] = molecular target: 5-hydroxytryptamine receptor 1A (Homo sapiens) (UniProt P08908); experiment: Displacement of [3H]8-OHDPAT from human recombinant 5-HT1A receptor expressed in HEK293 cells at 10^-5 M; format: cell-based; procedure, shortened: as §1
[16] = molecular target: Somatostatin receptor (Mus musculus) (UniProt P30935+O08858+P30875+P30873+P49660); experiment: Displacement of [125I]Tyr11-somatostatin-14 from somatostatin receptor in mouse AtT20 cells at 10^-5 M; format: cell-based; procedure, shortened: as §1
[17] = molecular target: Beta-2 adrenergic receptor (Homo sapiens) (UniProt P07550); experiment: Displacement of [3H](-)CGP12177 from human recombinant Beta-2 adrenergic receptor expressed in CHO cells at 10^-5 M; format: cell-based; procedure, shortened: as §1
[18] = molecular target: Histamine H1 receptor (Homo sapiens) (UniProt P35367); experiment: Displacement of [3H]pyrilamine from human recombinant histamine H1 receptor expressed in HEK293 cells at 10^-5 M; format: cell-based; procedure, shortened: as §2
[19] = molecular target: Muscarinic acetylcholine receptor M5 (Homo sapiens) (UniProt P08912); experiment: Displacement of [3H]4-DAMP from human recombinant muscarinic M5 receptor expressed in CHO cells at 10^-5 M; format: cell-based; procedure, shortened: as §1
Rattus norvegicus [20] = organism: Rattus norvegicus; experiment: Displacement of [3H]TCP from rat cerebral cortex PCP receptor at 10^-5 M; format: tissue-based; procedure, shortened: as §2
[21] = molecular target: Prostaglandin E2 receptor EP2 subtype (Homo sapiens) (UniProt P43116); experiment: Displacement of [3H]PGE2 from human recombinant prostanoid EP2 receptor expressed in HEK293 cells at 10^-5 M; format: cell-based; procedure, shortened: as §1
Rattus norvegicus [22] = organism: Rattus norvegicus; experiment: Displacement of [35S]dATPalpha S from rat cerebral cortex P2Y receptor at 10^-5 M; format: tissue-based; procedure, shortened: as §1
Mus musculus [23] = experiment: Anticonvulsant activity in mouse assessed as protection against maximal electric shock-induced seizures at 3 mg/kg, ip measured after 0.5 hrs; format: functional, organism-based
Procedure, shortened: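 Mice dosed ip with suspension in 0.5% methylcellulose; maximal electroshock applied at the listed time after dosing. Protection = abolition of hindlimb tonic extension component of seizure; reported as animals protected/animals tested.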

Rattus norvegicus [24] = organism: Rattus norvegicus; experiment: Displacement of [3H]GABA from rat cerebral cortex GABA receptor at 10^-5 M; format: tissue-based; procedure, shortened: as §1
[25] = molecular target: 5-hydroxytryptamine receptor 5A (Homo sapiens) (UniProt P47898); experiment: Displacement of [3H]LSD from human recombinant 5-HT5A receptor expressed in HEK293 cells at 10^-5 M; format: cell-based; procedure, shortened: as §1
[26] = molecular target: Muscarinic acetylcholine receptor M4 (Homo sapiens) (UniProt P08173); experiment: Displacement of [3H]4-DAMP from human recombinant muscarinic M4 receptor expressed in CHO cells at 10^-5 M; format: cell-based; procedure, shortened: as §1
[27] = molecular target: 5-hydroxytryptamine receptor 2A (Homo sapiens) (UniProt P28223); experiment: Displacement of [3H]ketanserin from human recombinant 5-HT2A receptor expressed in HEK293 cells at 10^-5 M; format: cell-based; procedure, shortened: as §2
[28] = molecular target: Type-2 angiotensin II receptor (Homo sapiens) (UniProt P50052); experiment: Displacement of [125I]CGP42112A from human recombinant AT2 receptor expressed in HEK293 cells at 10^-5 M; format: cell-based; procedure, shortened: as §1
[29] = molecular target: D(2) dopamine receptor (Homo sapiens) (UniProt P14416); experiment: Displacement of [3H]methylspiperone from human recombinant Dopamine D2S receptor expressed in HEK293 cells at 10^-5 M; format: cell-based; procedure, shortened: as §2
[30] = molecular target: Nociceptin receptor (Homo sapiens) (UniProt P41146); experiment: Displacement of [3H]nociceptin from human recombinant Nociceptin receptor expressed in HEK293 cells at 10^-5 M; format: cell-based; procedure, shortened: as §2
Rattus norvegicus [31] = experiment: Anticonvulsant activity in pilocarpine-induced status epilepticus Sprague-Dawley rat model at 30 mg/kg, ip after 0.5 hrs during post stage 3 seizure; format: functional, organism-based
Procedure, shortened: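 Rats given pilocarpine 50 mg/kg ip and observed to first convulsive seizure (Racine stage 3–5, time zero); test drug then given ip in 0.5% methylcellulose. Efficacy = halting further stage 3–5 convulsive seizures; scored protected/tested, time after first stage 3 seizure.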

Adenosine receptor A2a (Homo sapiens), sequence (P29274 whole entry): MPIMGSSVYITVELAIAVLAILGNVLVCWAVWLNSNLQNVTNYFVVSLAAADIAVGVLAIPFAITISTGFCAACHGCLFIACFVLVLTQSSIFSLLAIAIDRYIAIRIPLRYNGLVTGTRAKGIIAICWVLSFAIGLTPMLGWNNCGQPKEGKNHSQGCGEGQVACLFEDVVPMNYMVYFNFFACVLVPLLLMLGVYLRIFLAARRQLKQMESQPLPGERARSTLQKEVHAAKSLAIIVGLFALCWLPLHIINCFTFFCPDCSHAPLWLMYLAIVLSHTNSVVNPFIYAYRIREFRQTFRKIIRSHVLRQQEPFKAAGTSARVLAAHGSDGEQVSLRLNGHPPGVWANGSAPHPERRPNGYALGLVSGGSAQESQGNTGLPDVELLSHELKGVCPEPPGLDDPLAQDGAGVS
5-hydroxytryptamine receptor 1B (Rattus norvegicus), sequence (P28564 whole entry): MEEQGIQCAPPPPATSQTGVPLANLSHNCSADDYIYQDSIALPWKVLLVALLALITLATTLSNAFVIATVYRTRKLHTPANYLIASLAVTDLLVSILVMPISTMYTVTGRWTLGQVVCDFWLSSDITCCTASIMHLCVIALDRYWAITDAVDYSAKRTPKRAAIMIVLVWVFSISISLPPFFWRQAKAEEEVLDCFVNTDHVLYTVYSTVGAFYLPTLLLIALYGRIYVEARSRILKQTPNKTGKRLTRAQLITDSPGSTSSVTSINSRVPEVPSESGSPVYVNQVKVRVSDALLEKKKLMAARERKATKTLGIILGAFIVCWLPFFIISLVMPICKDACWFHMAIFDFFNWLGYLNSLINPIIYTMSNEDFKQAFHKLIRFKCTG
Neuromedin-K receptor (Homo sapiens), sequence (P29371 whole entry): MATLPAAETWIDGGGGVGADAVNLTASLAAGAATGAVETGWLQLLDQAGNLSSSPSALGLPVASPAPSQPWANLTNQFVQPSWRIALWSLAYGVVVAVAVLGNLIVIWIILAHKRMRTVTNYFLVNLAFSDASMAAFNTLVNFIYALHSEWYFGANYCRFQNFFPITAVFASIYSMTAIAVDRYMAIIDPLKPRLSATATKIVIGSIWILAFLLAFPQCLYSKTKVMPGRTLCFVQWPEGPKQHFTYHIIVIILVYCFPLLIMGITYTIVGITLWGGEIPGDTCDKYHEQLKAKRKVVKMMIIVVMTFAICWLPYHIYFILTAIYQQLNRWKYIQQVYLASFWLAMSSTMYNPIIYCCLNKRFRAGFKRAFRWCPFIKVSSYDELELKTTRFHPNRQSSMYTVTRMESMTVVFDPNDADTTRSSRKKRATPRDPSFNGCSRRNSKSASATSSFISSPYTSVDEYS
D(2) dopamine receptor (Homo sapiens), sequence (P14416 whole entry): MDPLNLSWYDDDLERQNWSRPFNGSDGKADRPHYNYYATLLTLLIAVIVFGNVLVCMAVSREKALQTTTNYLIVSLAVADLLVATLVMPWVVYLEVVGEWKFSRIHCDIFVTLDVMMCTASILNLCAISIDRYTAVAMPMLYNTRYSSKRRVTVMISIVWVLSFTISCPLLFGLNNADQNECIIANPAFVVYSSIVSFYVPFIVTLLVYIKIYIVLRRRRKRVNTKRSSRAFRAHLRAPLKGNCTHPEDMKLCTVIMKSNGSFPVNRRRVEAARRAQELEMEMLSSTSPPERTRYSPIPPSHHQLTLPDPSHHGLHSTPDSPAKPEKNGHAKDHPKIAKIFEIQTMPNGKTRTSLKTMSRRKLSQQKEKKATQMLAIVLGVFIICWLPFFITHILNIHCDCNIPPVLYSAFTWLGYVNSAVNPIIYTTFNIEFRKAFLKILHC
5-hydroxytryptamine receptor 2A (Homo sapiens), sequence (P28223 whole entry): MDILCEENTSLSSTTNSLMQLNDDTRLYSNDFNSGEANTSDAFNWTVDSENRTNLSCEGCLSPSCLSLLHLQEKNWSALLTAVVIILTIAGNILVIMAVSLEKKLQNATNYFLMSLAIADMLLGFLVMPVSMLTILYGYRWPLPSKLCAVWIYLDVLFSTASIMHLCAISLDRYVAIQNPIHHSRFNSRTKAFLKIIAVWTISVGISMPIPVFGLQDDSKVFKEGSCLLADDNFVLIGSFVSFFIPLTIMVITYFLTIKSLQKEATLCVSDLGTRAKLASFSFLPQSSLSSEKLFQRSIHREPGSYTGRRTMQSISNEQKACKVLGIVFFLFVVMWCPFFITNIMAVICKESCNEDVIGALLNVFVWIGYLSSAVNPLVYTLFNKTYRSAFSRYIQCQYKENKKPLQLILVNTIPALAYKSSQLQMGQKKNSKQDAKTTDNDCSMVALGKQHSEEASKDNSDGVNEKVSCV
D(1A) dopamine receptor (Homo sapiens), sequence (P21728 whole entry): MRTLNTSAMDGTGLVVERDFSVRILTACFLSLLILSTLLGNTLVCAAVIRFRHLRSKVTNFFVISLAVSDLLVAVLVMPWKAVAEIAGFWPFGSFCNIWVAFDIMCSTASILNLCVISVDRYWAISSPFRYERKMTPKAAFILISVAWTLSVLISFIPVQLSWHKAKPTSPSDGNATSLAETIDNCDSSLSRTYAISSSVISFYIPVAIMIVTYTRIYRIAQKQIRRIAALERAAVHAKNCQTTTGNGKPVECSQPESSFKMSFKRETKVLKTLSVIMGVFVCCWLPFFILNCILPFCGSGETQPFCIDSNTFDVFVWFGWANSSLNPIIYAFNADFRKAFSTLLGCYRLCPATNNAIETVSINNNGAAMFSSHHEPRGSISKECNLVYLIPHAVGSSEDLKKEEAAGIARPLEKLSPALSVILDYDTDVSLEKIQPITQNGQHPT
Muscarinic acetylcholine receptor M5 (Homo sapiens), sequence (P08912 whole entry): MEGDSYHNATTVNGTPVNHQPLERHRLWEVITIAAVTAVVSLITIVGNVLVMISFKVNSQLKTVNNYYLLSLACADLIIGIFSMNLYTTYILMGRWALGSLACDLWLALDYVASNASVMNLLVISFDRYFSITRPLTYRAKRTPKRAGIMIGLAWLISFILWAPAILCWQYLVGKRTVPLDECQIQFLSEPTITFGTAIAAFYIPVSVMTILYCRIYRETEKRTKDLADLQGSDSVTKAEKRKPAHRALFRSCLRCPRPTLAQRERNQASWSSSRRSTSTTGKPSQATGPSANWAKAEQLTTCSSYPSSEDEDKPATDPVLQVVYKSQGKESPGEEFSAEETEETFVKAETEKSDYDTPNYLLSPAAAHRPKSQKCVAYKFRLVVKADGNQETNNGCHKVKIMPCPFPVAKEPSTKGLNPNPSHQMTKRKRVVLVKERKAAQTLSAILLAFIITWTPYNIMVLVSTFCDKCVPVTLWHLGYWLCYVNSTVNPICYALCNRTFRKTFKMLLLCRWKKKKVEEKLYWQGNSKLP
Muscarinic acetylcholine receptor M4 (Homo sapiens), sequence (P08173 whole entry): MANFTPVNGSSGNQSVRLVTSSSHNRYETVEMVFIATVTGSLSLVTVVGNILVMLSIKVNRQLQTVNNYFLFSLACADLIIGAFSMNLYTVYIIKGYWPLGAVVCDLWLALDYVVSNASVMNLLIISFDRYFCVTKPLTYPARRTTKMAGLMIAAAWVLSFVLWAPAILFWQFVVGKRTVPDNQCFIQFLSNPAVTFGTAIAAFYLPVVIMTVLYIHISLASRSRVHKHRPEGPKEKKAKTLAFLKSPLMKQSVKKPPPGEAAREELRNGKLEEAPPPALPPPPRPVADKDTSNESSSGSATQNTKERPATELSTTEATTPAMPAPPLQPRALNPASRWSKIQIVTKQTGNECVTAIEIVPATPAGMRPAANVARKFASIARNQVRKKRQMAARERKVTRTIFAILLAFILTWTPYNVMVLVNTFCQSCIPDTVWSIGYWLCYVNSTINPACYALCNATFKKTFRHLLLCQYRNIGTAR
Adenosine receptor A3 (Homo sapiens), sequence (P0DMS8 whole entry): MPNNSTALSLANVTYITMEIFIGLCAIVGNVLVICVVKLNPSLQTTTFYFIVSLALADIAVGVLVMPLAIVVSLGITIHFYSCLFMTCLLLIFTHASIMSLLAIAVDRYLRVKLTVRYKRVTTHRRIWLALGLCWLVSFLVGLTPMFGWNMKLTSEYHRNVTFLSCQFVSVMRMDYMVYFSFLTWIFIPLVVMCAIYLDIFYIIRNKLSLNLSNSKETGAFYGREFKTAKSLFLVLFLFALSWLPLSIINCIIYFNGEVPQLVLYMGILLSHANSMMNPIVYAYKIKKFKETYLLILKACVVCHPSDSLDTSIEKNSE
5-hydroxytryptamine receptor 1A (Homo sapiens), sequence (P08908 whole entry): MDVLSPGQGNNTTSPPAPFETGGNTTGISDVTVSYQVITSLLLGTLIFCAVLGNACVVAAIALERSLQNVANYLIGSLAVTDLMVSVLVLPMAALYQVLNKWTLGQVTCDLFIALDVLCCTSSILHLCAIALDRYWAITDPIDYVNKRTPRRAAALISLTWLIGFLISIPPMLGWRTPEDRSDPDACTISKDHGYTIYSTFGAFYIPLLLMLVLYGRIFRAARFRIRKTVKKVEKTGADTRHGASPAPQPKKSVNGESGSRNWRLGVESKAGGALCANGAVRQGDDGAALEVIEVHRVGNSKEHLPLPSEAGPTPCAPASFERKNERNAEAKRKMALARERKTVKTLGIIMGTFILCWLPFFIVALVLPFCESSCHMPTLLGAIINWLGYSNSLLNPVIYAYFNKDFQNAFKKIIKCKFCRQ
Nociceptin receptor (Homo sapiens), sequence (P41146 whole entry): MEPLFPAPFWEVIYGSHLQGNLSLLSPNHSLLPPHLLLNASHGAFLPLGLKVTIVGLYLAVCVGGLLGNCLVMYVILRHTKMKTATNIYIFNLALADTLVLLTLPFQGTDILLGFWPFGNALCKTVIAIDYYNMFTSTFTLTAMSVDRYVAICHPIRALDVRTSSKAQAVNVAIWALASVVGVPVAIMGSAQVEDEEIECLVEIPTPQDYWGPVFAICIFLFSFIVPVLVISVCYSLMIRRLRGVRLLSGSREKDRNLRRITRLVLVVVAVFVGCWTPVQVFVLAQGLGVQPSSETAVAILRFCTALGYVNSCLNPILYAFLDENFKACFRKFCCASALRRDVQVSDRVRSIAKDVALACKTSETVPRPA

Structure (SMILES) | inhibition (Rattus norvegicus [1]) [%] | inhibition [2] [%] | Activity (Mus musculus [3]) | inhibition [4] [%] | inhibition [5] [%] | inhibition [6] [%] | inhibition [7] [%] | inhibition [8] [%] | inhibition [9] [%] | inhibition (Rattus norvegicus [10]) [%] | inhibition [11] [%] | inhibition [12] [%] | inhibition [13] [%] | inhibition [14] [%] | inhibition [15] [%] | inhibition [16] [%] | inhibition [17] [%] | inhibition [18] [%] | inhibition [19] [%] | inhibition (Rattus norvegicus [20]) [%] | also measured
Cc1cccc(C)c1OCCOCCN[C@@H](C)CO | -5.4 | -4 | inactive | 2.2 | 15 | 16.2 | 16.5 | 3 | 15.4 | 79 | 24.6 | 41.2 | 22.8 | 35.5 | 63.9 | -2 | 5.7 | 14.1 | 5.7 | 5.8 | inhibition [21]: 11.2%; inhibition (Rattus norvegicus [22]): 9.4%; Activity (Mus musculus [23]): inactive; inhibition (Rattus norvegicus [24]): 17.7%; inhibition [25]: 10.7%; inhibition [26]: 15.7%; inhibition [27]: 32.1%; inhibition [28]: 11.7%; inhibition [29]: 14.7%; inhibition [30]: 0.2%; Activity (Rattus norvegicus [31]): inactive
Cc1cccc(C)c1OCCOCCN[C@H](C)CO | -1.4 | -0.8 | inactive | -3.6 | 8 | 12.4 | -1.8 | -1.8 | 6.7 | 54.9 | 24.5 | 2.2 | 6 | 42.8 | 70.6 | -5.5 | 2 | 22.7 | 8.6 | 9.6 | inhibition [21]: 3.4%; inhibition (Rattus norvegicus [22]): 9.4%; Activity (Mus musculus [23]): inactive; inhibition (Rattus norvegicus [24]): 0.8%; inhibition [25]: 4.2%; inhibition [26]: 11.2%; inhibition [27]: 22.6%; inhibition [28]: 6.4%; inhibition [29]: 12%; inhibition [30]: 1.5%; Activity (Rattus norvegicus [31]): inactive
